A word on the IC50: it is the midpoint of a concentration-inhibition curve. By Ki is commonly meant the dissociation constant of the complex between target and ligand, obtained from inhibition or displacement. A higher Ki goes with weaker binding.

Assay [1] deals with Human immunodeficiency virus 1. In words: Antiviral activity against multi-drug resistant HIV1B harboring protease L10I/L33I/M36I/M46I/F53L/K55R/I62V/L63P/A71V/G73S/V82A/L90M/I93L mutant infected in human MT4 cells by p24 assay. The assay is classed as functional, organism-based. The following applies: Human immunodeficiency virus 1, B. An outline of the steps:
(§1)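 MT-4 cells (1×10^4) infected with 50 TCID50 of virus and cultured across a range of compound concentrations. Virus was wild-type HIV-1 NL4-3 or a multidrug-resistant variant (HIV-1B, HIV-1C, or DRV-resistant P20). IC50 from p24 assay. Run in triplicate. Values are means (±1 SD) from two independent experiments.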

Assay [2] relates to Human immunodeficiency virus 1. Kind of assay: Antiviral activity against wild type HIV1 NL4-3 infected in human MT4 cells by p24 assay. The assay is classed as functional, organism-based. The note with it: Human immunodeficiency virus 1, NL4-3, MT4. An outline of the steps:
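MT-4 cells (1×10^4) infected with 50 TCID50 of virus and cultured across a range of compound concentrations. IC50 from p24 assay. Run in triplicate. Values are means (±1 SD) from two independent experiments.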

The subject of assay [3] is Human immunodeficiency virus 1. In words: Antiviral activity against darunavir resistant HIV1 harboring protease L10I/I15V/K20R/L24I/V32I/M36I/M46L/L63P/A71T/V82A/L89M mutant at 20 passages infected in human MT4 cells by p24 assay. In kind it is functional, organism-based. The note with it: Human immunodeficiency virus 1, MT4. An outline of the steps:
as §1

For assay [4], the system named is Human immunodeficiency virus 1. In words: Antiviral activity against multi-drug resistant HIV1C harboring protease L10I/I15V/K20R/L24I/M36I/M46L/I54V/I62V/L63P/K70Q/V82A/L89M mutant infected in human MT4 cells by p24 assay. The following applies: Human immunodeficiency virus 1, C. The assay is classed as functional, organism-based. An outline of the steps: as §1

Another assay deals with Protease (Human immunodeficiency virus 1, UniProt Q9YQ12). In words: Inhibition of HIV1 protease using Abz-NleF*-6 as substrate preincubated for 5 to 10 mins followed by substrate addition measured after 1 hr by fluorometric assay.
In assay [5] the test system is Human immunodeficiency virus. Kind of assay: Antiviral activity against HIV1 […] infected in human MT2 cells by MTT assay. In kind it is functional, organism-based. The note with it: Human immunodeficiency virus 1, MT2. An outline of the steps:
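MT-2 human T-lymphoid cells infected with 100 TCID50 of HIV-1 LAI and cultured with each inhibitor. IC50 read by MTT assay. Run in triplicate. Values are means (±1 SD) from two independent experiments.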
Background: Tetrazolium assays rely on reduction of a dye to a coloured formazan, in cell work by metabolically active cells.

Chain of Protease (Q9YQ12 whole entry): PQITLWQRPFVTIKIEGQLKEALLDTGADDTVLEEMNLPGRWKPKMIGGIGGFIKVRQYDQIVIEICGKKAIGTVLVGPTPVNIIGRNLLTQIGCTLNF

For the compound `CC(C)CN(C[C@@H](O)[C@H](Cc1ccccc1)NC(=O)O[C@H]1CCOC1)S(=O)(=O)c1ccc(N)cc1`, the IC50 in assay [1] is 0.86 µM; in assay [2] it was 0.017 µM; in assay [3] it was above 1 µM; in assay [4], 0.43 µM.
`CC(C)CN(C[C@@H](O)[C@H](Cc1ccccc1)NC(=O)O[C@H]1CO[C@H]2OCC[C@H]21)S(=O)(=O)c1ccc(N)cc1`: the IC50 in assay [1] worked out at 0.043 µM; in assay [3], 0.087 µM; in assay [4], 0.03 µM.
With `COc1ccc(S(=O)(=O)N(C[C@@H](O)[C@H](CC23CC4CC(CC(C4)C2)C3)NC(=O)O[C@H]2CO[C@H]3OCC[C@H]32)c2ccccc2)cc1`, on Protease, affinity was put at a Ki of 0.0011 µM.
On to `COc1ccc(S(=O)(=O)N(CC(C)C)C[C@@H](O)[C@H](CC23CC4CC(CC(C4)C2)C3)NC(=O)O[C@H]2CO[C@H]3OCCC[C@H]32)cc1`, for which, in assay [5], the IC50 is 0.46 µM. Further, at Protease, the affinity corresponds to a Ki of 0.0019 µM.
With `COc1ccc(S(=O)(=O)N(CC(C)C)C[C@@H](O)[C@H](CC23CC4CC(CC(C4)C2)C3)NC(=O)O[C@H]2CCOC2)cc1`, the IC50 in assay [1] is above 1 µM; in assay [5], 0.039 µM; in assay [2] it was 0.46 µM; in assay [3], above 1 µM; in assay [4], above 1 µM. At Protease, this compound had a Ki of 0.00054 µM.
Take `COc1ccc(S(=O)(=O)N(Cc2ccccc2)C[C@@H](O)[C@H](CC23CC4CC(CC(C4)C2)C3)NC(=O)O[C@H]2CO[C@H]3OCC[C@H]32)cc1`: the concentration for half-maximal inhibition (IC50) in assay [5] was determined as 0.31 µM. This compound gave an inhibition constant (Ki) at Protease of 0.0085 µM.
On the same counts, the results for `CC(C)CN(C[C@@H](O)[C@H](CC12CC3CC(CC(C3)C1)C2)NC(=O)O[C@H]1CCOC1)S(=O)(=O)c1ccc(N)cc1` are 0.58 µM and 0.0034 µM.
On to `COc1ccc(S(=O)(=O)N(CC(C)C)C[C@@H](O)[C@H](CC23CC4CC(CC(C4)C2)C3)NC(=O)O[C@H]2CO[C@H]3OCC[C@H]32)cc1`, for which the IC50 is above 1 µM in assay [1]; 0.032 µM in assay [5]; 0.015 µM in assay [2]; above 1 µM in assay [3]; 0.36 µM in assay [4]. For the same compound, on Protease, affinity was put at a Ki of 0.00048 µM.
As for `COc1ccc(S(=O)(=O)N(CC(C)C)C[C@@H](O)[C@H](CC23CC4CC(CC(C4)C2)C3)NC(=O)O[C@@H]2CCOC2)cc1`, at Protease, the Ki was determined as 0.0028 µM.
With `COc1ccc(S(=O)(=O)N(CC(C)C)C[C@@H](O)[C@H](CC23CC4CC(CC(C4)C2)C3)NC(=O)O[C@@H]2CO[C@@H]3OCCC[C@@H]32)cc1`, the IC50 in assay [5] was above 1 µM. For the same compound, affinity at Protease was put at a Ki of 0.024 µM.
With `CC(C)CN(C[C@@H](O)[C@H](CC12CC3CC(CC(C3)C1)C2)NC(=O)O[C@H]1CO[C@H]2OCC[C@H]21)S(=O)(=O)c1ccc(N)cc1`, the IC50 in assay [5] came out at 0.06 µM. Besides, the Ki at Protease amounted to 0.00073 µM.
The compound `COc1ccc(S(=O)(=O)N(CC(C)C)C[C@@H](O)[C@H](CC23CC4CC(CC(C4)C2)C3)NC(=O)O[C@@H]2CO[C@@H]3OCC[C@@H]32)cc1` yielded an inhibition constant Ki at Protease of 0.001 µM.

Values taken from ChEMBL document CHEMBL4425138, “Probing Lipophilic Adamantyl Group as the P1-Ligand for HIV-1 Protease Inhibitors: Design, Synthesis, Protein X-ray Structural Studies, and Biological Evaluation” (J Med Chem, 2016).
